Broadly, the IC50 is the concentration at which inhibition is half-maximal. A word on the viability: it is a per cent measure of how many cells are alive, often set against a control.

One data set deals with native AMPA receptors. Put plainly: Radioligand binding at native AMPA receptors. Particulars: read-out: AMPA IC50; [3H]AMPA, rat synaptosomes. The gist of the method:
(§1)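 Native receptors in rat brain synaptosomes: AMPA labelled with [3H]AMPA, KA with [3H]KA, NMDA with [3H]CGP-39653. Recombinant homomeric rat GluK1-3 labelled with [3H]KA. IC50 and Ki values derived from displacement data.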

In a further data set the target is native KA receptors. Put plainly: Radioligand binding at native KA receptors. The settings on record: [3H]KA, rat synaptosomes. The gist of the method:
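Native kainate receptors in rat brain synaptosomes were labelled with [3H]KA, and displacement by the test compound was measured. IC50 and Ki values were derived from the binding data.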

The target of a further data set is GluN1/GluN2A (Rattus norvegicus, UniProt Q00959). Put plainly: Two-electrode voltage-clamp electrophysiology, Xenopus oocytes, GluN1/GluN2A. The format is biochemical. The settings on record: 100 μM glycine and 10 μM Glu. The procedure, abridged: (§2)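 Rat GluN1 and GluN2A-D cRNAs injected 1:2 into Xenopus oocytes, held at 18 °C in Barth's solution. Recorded at room temperature 2–6 days later in 90 mM NaCl, 1 mM KCl, 10 mM HEPES, 0.5 mM BaCl2, 0.01 mM EDTA (pH 7.4), −40 mV. Currents evoked by 100 μM glycine plus Glu: 10 μM (2A), 3 μM (2B, 2C), 1 μM (2D). Per-oocyte Hill fits, mean ± SEM.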
(In general: Two-electrode voltage clamp holds a large cell at a set potential and records current.)

The target of the next data set is GluN1/GluN2B (Rattus norvegicus, UniProt Q00960). Put plainly: Two-electrode voltage-clamp electrophysiology, Xenopus oocytes, GluN1/GluN2B. The format is biochemical. The settings on record: 100 μM glycine and 3 μM Glu. The gist of the method:
as §2

For the next data set, the target named is GluN1/GluN2C (Rattus norvegicus, UniProt Q00961). Kind of data set: Two-electrode voltage-clamp electrophysiology, Xenopus oocytes, GluN1/GluN2C. It counts as biochemical. The settings on record: 100 μM glycine and 3 μM Glu. The procedure, abridged:
as §2

Another data set has as its target GluN1/GluN2D (Rattus norvegicus, UniProt Q62645). Put plainly: Two-electrode voltage-clamp electrophysiology, Xenopus oocytes, GluN1/GluN2D. The settings on record: 100 μM glycine and 1 μM Glu. The format is biochemical. The procedure, abridged: as §2
Data set [1] is described as follows: In vivo pharmacokinetics in mice, 10 mg/kg i.p. More on the design: species or system mouse.
A short description of data set [2]: In situ mouse brain perfusion. It counts as in vivo. The procedure, abridged: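 Adult male mice, 25 ± 5 g, anaesthetised with i.p. ketamine 120 mg/kg plus xylazine. Right external carotid ligated; right common carotid cannulated with a 100 IU/mL heparin-filled catheter. Perfused with 100 μM test compound at 37 °C and 2.5 mL/min for 60 s, then washed 2 s with 4 °C drug-free buffer. Brain level measured (detection limit 5 pmol/g).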

Data set [3] relates to NMDA receptors in murine HCC cells. Kind of data set: Calcium imaging of NMDA-induced Ca2+ transients in murine HCC cells. It counts as cell-based, mouse. Particulars: 150 μM NMDA.
The subject of another data set is Abcb1 (Pgp). Kind of data set: Transporter protein expression by SRM/MRM LC-MS/MS, Abcb1. It counts as cell-based, mouse. The settings on record: 10 μM, 48 h, HCC cell crude membrane fraction.
In another data set the test system is Abcg2 (Bcrp). Kind of data set: Transporter protein expression by SRM/MRM LC-MS/MS, Abcg2. It counts as cell-based, mouse. Particulars: 10 μM, 48 h, HCC cell crude membrane fraction.
In the next data set the test system is Abcc2 (Mrp2). Put plainly: Transporter protein expression by SRM/MRM LC-MS/MS, Abcc2. It counts as cell-based, mouse. Particulars: 10 μM, HCC cell crude membrane fraction.
A further data set has as its system Abcc4 (Mrp4). Kind of data set: Transporter protein expression by SRM/MRM LC-MS/MS, Abcc4. Particulars: 10 μM, 48 h, HCC cell crude membrane fraction. The format is cell-based, mouse.
A further data set has as its system Slc2a1 (Glut1). Kind of data set: Transporter protein expression by SRM/MRM LC-MS/MS, Slc2a1. It counts as cell-based, mouse. Particulars: 10 μM, 48 h, HCC cell crude membrane fraction.
A further data set concerns Slc7a5 (Lat1). Put plainly: Transporter protein expression by SRM/MRM LC-MS/MS, Slc7a5. It counts as cell-based, mouse. Particulars: 10 μM, 48 h, HCC cell crude membrane fraction.
Another data set relates to native NMDA receptors. Put plainly: Radioligand binding at native NMDA receptors. More on the design: species or system rat. Particulars: compared with 1l / 1n.
The subject of the next data set is mouse HCC cells. Put plainly: Anti-proliferative activity in vitro. It counts as cell-based. The settings on record: 72 h. The procedure, abridged: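 Mouse Nras-driven p53−/− HCC cells in DMEM with 2 mM L-glutamine, 10% heat-inactivated FBS and penicillin/streptomycin. Cells seeded at 2×10^4/well on collagen-coated plates and used one day later. Test compound given at 0.1–200 μM, or at 1, 2.5, 5 and 10 μM with or without a 100 μM second test compound, for 72 h with daily medium change. Viability read by resazurin fluorescence (ex 560/em 590 nm). IC50 by nonlinear regression, mean ± SEM.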

The next data set addresses iGluRs. Kind of data set: Binding affinity at iGluRs. More on the design: species or system rat. The settings on record: native iGluRs and homomeric GluK1-3. The procedure, abridged: as §1

A value given as a limit tells only on which side of the number the result lay.

GluN1/GluN2B, sequence (Q00960 27-1482, other chains not shown): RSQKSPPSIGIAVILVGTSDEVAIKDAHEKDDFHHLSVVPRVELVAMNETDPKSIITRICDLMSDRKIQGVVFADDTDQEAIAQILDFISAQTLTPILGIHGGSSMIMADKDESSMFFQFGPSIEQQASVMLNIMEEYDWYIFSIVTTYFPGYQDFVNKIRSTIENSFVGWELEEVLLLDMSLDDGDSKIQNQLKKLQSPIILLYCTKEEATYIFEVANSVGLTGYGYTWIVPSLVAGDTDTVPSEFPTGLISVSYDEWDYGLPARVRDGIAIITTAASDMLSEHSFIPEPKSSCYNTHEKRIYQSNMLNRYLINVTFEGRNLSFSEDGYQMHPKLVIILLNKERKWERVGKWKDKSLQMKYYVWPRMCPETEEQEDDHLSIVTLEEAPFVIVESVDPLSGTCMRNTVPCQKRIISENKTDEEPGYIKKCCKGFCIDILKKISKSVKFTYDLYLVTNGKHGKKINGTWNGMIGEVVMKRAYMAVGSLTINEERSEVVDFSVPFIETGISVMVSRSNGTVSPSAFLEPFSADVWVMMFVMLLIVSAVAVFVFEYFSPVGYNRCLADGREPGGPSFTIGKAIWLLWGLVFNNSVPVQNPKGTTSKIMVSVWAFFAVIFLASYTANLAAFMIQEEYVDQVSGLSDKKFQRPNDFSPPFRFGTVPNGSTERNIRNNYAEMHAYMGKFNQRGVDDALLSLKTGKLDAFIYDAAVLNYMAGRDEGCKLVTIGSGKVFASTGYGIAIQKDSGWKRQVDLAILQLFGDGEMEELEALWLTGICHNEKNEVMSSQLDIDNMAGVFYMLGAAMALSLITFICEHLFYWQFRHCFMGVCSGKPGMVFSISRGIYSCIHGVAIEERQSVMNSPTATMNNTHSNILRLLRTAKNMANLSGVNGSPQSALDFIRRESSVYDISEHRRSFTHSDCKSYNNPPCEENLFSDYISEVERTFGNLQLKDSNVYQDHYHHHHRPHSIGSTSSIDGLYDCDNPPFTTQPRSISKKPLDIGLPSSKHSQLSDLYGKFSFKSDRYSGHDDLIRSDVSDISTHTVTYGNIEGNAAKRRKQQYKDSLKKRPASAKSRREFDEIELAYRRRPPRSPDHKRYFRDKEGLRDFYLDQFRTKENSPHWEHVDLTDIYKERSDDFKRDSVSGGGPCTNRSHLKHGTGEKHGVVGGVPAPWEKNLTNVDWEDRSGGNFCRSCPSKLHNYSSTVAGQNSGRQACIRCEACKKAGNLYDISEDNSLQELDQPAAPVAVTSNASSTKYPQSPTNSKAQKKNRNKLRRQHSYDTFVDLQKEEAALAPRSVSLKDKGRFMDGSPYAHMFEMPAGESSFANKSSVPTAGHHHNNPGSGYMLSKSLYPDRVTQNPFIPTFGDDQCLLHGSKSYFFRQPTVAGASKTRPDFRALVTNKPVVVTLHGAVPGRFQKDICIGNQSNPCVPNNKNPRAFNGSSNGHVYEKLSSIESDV
GluN1/GluN2C, sequence (Q00961 20-1237, other chains not shown): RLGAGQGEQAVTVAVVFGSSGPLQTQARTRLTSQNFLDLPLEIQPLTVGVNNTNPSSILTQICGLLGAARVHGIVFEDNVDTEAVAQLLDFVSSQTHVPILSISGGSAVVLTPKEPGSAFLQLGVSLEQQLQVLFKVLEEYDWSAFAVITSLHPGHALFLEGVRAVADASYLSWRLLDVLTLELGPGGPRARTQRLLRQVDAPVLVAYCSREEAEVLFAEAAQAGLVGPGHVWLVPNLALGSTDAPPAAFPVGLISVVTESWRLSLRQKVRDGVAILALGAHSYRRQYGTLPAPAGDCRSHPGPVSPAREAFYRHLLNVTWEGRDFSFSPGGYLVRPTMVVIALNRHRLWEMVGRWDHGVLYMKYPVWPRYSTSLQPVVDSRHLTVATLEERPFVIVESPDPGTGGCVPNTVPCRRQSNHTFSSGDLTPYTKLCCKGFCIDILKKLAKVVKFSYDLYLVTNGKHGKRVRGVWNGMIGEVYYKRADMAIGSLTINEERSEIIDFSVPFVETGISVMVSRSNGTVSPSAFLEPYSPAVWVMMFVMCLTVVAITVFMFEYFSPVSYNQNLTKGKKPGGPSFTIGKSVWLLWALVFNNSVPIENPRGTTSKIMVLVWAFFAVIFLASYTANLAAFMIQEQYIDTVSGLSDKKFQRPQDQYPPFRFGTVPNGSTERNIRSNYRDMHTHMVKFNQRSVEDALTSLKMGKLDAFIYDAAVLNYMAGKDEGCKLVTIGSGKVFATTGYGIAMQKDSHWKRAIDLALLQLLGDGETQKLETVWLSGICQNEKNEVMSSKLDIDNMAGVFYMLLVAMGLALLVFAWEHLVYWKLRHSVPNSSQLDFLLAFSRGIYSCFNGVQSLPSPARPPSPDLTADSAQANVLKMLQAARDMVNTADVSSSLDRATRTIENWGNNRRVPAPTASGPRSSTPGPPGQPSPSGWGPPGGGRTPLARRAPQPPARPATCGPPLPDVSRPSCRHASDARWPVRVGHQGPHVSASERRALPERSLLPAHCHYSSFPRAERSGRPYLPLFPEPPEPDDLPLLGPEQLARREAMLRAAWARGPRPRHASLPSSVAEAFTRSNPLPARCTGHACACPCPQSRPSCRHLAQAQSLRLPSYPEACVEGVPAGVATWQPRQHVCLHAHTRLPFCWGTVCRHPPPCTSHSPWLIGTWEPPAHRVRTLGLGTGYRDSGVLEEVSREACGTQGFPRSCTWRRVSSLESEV
GluN1/GluN2A, sequence (Q00959 23-1464, other chains not shown): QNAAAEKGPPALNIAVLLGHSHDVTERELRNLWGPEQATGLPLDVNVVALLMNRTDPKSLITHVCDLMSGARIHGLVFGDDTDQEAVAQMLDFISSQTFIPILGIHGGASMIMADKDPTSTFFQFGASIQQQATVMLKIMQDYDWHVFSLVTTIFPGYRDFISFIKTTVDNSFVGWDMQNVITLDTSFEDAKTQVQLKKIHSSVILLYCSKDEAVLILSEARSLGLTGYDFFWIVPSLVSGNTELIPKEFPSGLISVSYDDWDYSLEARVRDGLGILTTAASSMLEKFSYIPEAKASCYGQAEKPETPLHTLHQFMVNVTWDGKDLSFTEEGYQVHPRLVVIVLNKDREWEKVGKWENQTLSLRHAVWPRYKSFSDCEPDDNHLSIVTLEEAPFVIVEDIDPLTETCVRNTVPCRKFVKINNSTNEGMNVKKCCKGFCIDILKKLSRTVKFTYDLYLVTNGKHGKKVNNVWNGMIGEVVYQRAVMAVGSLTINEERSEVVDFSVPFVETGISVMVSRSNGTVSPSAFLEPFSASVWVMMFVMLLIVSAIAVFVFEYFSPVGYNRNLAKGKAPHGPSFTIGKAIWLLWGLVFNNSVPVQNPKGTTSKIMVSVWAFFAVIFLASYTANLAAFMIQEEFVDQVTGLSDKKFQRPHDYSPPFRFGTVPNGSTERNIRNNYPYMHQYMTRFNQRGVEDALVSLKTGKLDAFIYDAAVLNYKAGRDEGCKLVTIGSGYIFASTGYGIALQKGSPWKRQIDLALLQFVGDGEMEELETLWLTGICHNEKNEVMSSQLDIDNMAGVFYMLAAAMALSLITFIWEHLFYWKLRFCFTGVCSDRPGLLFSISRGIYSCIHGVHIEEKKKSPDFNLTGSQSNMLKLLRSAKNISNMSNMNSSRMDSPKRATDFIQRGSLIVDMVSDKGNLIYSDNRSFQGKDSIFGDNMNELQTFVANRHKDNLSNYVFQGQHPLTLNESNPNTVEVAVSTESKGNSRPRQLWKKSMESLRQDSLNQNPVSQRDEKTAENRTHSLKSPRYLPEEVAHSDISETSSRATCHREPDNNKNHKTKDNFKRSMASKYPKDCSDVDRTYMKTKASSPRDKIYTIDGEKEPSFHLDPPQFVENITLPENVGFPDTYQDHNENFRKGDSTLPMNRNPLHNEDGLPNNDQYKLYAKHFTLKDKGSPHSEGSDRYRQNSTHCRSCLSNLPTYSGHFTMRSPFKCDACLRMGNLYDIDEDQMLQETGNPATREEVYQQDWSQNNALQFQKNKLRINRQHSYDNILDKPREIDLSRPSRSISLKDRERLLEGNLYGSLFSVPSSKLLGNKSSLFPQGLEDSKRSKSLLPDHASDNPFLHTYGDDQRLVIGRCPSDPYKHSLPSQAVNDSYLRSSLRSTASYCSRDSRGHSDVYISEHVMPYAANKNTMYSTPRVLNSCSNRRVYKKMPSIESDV

As to `Cl.O=C(O)c1cc([C@H]2CCN[C@@H]2C(=O)O)ccc1Cl` [1l, (2S,3R)-3-(3-Carboxy-4-chlorophenyl)pyrrolidine-2-carboxylic acid hydrochloride], the IC50 on native AMPA receptors is over 100 µM. Further, at native KA receptors, the “KA IC50” value was over 100 µM. The “nH (Hillslope)” value is 1.3 at GluN1/GluN2A, 1.3 at GluN1/GluN2B, 1.0 on GluN1/GluN2C and 1.3 on GluN1/GluN2D. In addition, the “changes in the behavior of the mice after injection” value in data set [1] (10 mg/kg i.p.) is on record as “no observable changes in the behavior”. In addition, the brain concentration in [1] (30 min after 10 mg/kg i.p.) was determined as 0.3 nmol/g; in [1] (60 min after 10 mg/kg i.p.) it was 0.1 nmol/g. In addition, in data set [2] (perfusion with 100 μM of the compound, detection limit of analytical method), the “brain concentration following perfusion” value was under 5 pmol/g. Further, the “inhibition of NMDA-induced intracellular Ca2+ transients” value in data set [3] (compound at 25 and 41 μM) is recorded as “inhibit NMDA activation significantly”. In addition, in the data set with Abcb1 (Pgp), the “Abcb1 (Pgp) protein expression level” value was 0.39± 0.06 fmol/μg of total protein. In the data set on Abcg2 (Bcrp), the “Abcg2 (Bcrp) protein expression level” value was 1.24± 0.13 fmol/μg of total protein. For the same compound, in the data set with Abcc2 (Mrp2), the Abcc2 protein expression entry is recorded as “below the lower limit of quantification”. The “Abcc4 (Mrp4) protein expression level” value with Abcc4 (Mrp4) is given as 0.27 ± 0.04 fmol/μg of total protein. The “Slc2a1 (Glut1) protein expression level” value in the data set on Slc2a1 (Glut1) is reported as 13.2± 0.53 fmol/μg of total protein. The “Slc7a5 (Lat1) protein expression level” value in the data set on Slc7a5 (Lat1) is reported as 5.72± 1.61 fmol/μg of total protein.
As for `Cl.O=C(O)[C@H]1NCC[C@@H]1c1cccc(C(F)(F)F)c1` [1e, (2S,3R)-2-Carboxy-3-(3-(trifluoromethyl)phenyl)pyrrolidin-1-ium chloride], on native AMPA receptors, the IC50 was over 100 µM. On native KA receptors, the “KA IC50” value was over 100 µM.
Turning to `O=C(O)[C@H]1NCC[C@@H]1c1ccc(O)c(O)c1` [1j, (2S,3R)-3-(3,4-Dihydroxyphenyl)pyrrolidine-2-carboxylic acid], the IC50 at native AMPA receptors was over 100 µM. Besides, on native KA receptors, the “KA IC50” value was over 100 µM.
For `Cl.O=C(O)[C@H]1NCC[C@@H]1c1cccc(Cl)c1` [1d, (2S,3R)-2-Carboxy-3-(3-chlorophenyl)pyrrolidin-1-ium chloride], in that order: over 100 µM and over 100 µM.
`Cc1ccc([C@H]2CCN[C@@H]2C(=O)O)cc1C(=O)O.Cl` [1m, (2S,3R)-3-(3-Carboxy-4-methylphenyl)pyrrolidine-2-carboxylic acid hydrochloride]: the IC50 on native AMPA receptors is over 100 µM. At native KA receptors, the “KA IC50” value was over 100 µM. Further, the “drop in binding affinity for native NMDA receptors” value with native NMDA receptors was 30 fold.
On to `O=C(O)c1cccc([C@H]2CCN[C@@H]2C(=O)O)c1` [1a, (2S,3R)-3-(3-Carboxyphenyl)pyrrolidine-2-Carboxylic Acid], for which the BBB penetration entry in [2] (mouse in situ brain perfusion) is “does not penetrate the BBB”.
Regarding `Cl.Cl.Nc1cccc([C@H]2CCN[C@@H]2C(=O)O)c1` [1f, (2S,3R)-3-(3-Aminophenyl)pyrrolidine-2-carboxylic acid dihydrochloride], the IC50 on native AMPA receptors was over 100 µM. Further, the “KA IC50” value on native KA receptors was over 100 µM.
Taken in the same sequence, the figures for `Cl.O=C(O)c1cc([C@H]2CCN[C@@H]2C(=O)O)ccc1Br` [1n, (2S,3R)-3-(3-Carboxy-4-bromophenyl)pyrrolidine-2-carboxylic acid hydrochloride] were over 100 µM and over 100 µM.
In the case of `CNC(=O)c1cc(Oc2ccc(NC(=O)Nc3ccc(Cl)c(C(F)(F)F)c3)cc2)ccn1` [sorafenib], the IC50 in the data set on mouse HCC cells (read-out: IC50 on HCC cell viability) was 7.4 ± 1.7 µM. Moreover, in the data set with mouse HCC cells (read-out: cell viability), the viability at 1 µM worked out at 88 ± 3%, the viability at 2.5 µM was determined as 82 ± 3%, the viability at 5 µM amounted to 72 ± 1% and the viability at 10 µM worked out at 31 ± 2%.
Turning to `Cl.O=C(O)[C@H]1NCC[C@@H]1c1cccc(B(O)O)c1` [1i, (2S,3R)-3-(3-Boronophenyl)pyrrolidine-2-carboxylic acid hydrochloride], the IC50 on native AMPA receptors was over 100 µM. Further, the “KA IC50” value on native KA receptors is over 100 µM. The “IC50 or Ki at the iGluRs” value on iGluRs is over 100 µM.
In the case of `N[C@H](CCCP(=O)(O)O)C(=O)O` [D-AP5, reference compound], in data set [3] (compound at 20 μM), the “inhibition of NMDA-induced intracellular Ca2+ transients” value was “inhibit NMDA activation significantly”.
Regarding `O=C(O)c1cc([C@H]2CCN[C@@H]2C(=O)O)ccc1F` [1k, (2S,3R)-2-Carboxy-3-(3-carboxy-4-fluorophenyl)pyrrolidin-1-ium chloride], the IC50 on native AMPA receptors is over 100 µM.
Regarding `Cl.N#Cc1cccc([C@H]2CCN[C@@H]2C(=O)O)c1` [1g, (2S,3R)-3-(3-Cyanophenyl)pyrrolidine-2-carboxylic acid hydrochloride], at native AMPA receptors, the concentration for half-maximal inhibition (IC50) is over 100 µM. Moreover, the “KA IC50” value on native KA receptors is over 100 µM.
As to `Cl.NC(=O)c1cccc([C@H]2CCN[C@@H]2C(=O)O)c1` [1h, (2S,3R)-3-(3-Carbamoylphenyl)-2-carboxypyrrolidin-1-ium chloride], at native AMPA receptors, the IC50 is over 100 µM. Moreover, the “KA IC50” value at native KA receptors is over 100 µM. Also, the “IC50 or Ki at the iGluRs” value on iGluRs was over 100 µM.

For the origin of these results see article PMC5788303 (Journal of medicinal chemistry, 2017).
